# Data from PMC9087257 (The Journal of International Medical Research, 2022).
# Experiments:
# PDGFRα = PDGFRα (Homo sapiens, UniProt P16234); experiment: ELISA kinase assay, PDGFRα; format: biochemical
# In short: (§1)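 Tyrosine kinase ELISA: ATP in kinase reaction buffer, then test compound diluted in DMSO (DMSO as negative control). Reaction started by adding purified kinase and incubated 1 h at 37°C. Plate washed three times with 1 mM PBS (pH 7.5), then HRP-conjugated goat anti-mouse IgG added for 30 min at 37°C. Washed again and read by spectrophotometer.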
# E-cadherin = experiment: Western blotting, E-cadherin level; format: cell-based; conditions: NCI-H460 cells, 48 h, Western blot
# In short: (§2)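 Western blot: NCI-H460 cells treated 48 h with three test-compound concentrations; 5 × 10^6 cells lysed in RIPA, run on SDS-PAGE and transferred to PVDF. Membranes blocked in 5% defatted milk. Anti-E-cadherin or anti-N-cadherin (1:10000) at 4°C for 12 h; anti-GAPDH (1:50000) 2 h at 25°C as internal control. ECL detection; bands quantified against the control group; mean ± SEM.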
# EGFR = EGFR (Homo sapiens, UniProt P00533); experiment: ELISA kinase assay, EGFR; format: biochemical
# Chain of EGFR (P00533 25-1210): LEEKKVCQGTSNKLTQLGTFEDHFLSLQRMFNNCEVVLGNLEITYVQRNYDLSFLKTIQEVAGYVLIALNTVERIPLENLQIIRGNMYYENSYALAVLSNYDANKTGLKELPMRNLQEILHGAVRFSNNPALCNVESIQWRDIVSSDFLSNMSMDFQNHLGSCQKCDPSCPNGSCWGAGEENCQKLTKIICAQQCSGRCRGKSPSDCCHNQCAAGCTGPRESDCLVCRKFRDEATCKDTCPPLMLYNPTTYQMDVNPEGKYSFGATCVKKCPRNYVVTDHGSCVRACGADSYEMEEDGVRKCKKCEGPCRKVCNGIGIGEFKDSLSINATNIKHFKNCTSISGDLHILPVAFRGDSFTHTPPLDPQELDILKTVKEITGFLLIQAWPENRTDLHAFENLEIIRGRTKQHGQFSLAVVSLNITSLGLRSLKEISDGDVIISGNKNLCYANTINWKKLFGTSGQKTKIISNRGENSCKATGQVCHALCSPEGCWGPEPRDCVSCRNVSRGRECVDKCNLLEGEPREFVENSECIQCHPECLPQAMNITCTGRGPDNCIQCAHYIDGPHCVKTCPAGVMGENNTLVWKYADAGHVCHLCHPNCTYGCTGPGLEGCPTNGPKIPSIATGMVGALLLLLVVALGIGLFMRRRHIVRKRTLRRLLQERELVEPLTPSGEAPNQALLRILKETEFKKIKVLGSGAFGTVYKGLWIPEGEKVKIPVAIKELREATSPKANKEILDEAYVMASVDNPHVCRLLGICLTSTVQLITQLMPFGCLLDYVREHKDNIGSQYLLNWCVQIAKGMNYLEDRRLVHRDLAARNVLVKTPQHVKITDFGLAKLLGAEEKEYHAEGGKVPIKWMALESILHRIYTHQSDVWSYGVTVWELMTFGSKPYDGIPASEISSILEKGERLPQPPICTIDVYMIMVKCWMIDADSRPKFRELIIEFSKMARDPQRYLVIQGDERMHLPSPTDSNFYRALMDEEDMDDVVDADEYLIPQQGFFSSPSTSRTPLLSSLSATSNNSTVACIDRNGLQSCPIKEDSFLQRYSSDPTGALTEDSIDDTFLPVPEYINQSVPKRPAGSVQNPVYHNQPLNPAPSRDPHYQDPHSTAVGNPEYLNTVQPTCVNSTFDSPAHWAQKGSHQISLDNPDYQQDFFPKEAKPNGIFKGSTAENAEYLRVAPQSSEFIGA
# In short: as §1
# HCC-44 cells = experiment: MTT cell viability assay, HCC-44; format: cell-based; conditions: for antiproliferative efficacy against HCC-44 cells: 48 h, MTT
# In short: (§3)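 MTT viability: cells grown in RPMI-1640 with 10% FBS and penicillin-streptomycin, seeded in 24-well plates and held 24 h at 37°C, 5% CO2. Test compound added over a range of concentrations: 48 h for the cancer-line panel; three treatment durations for NCI-H460, NCI-H3122, HCC-44 and BEAS2B. MTT added for 2 h at 37°C, formazan dissolved in DMSO with 30 min shaking, absorbance read. Mean ± SEM.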
# NCI-H460 cells [1] = experiment: Transwell migration assay; format: cell-based; conditions: 48 h
# In short: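 Transwell migration with NCI-H460 cells, at three test-compound concentrations. Cells seeded in the upper chamber in serum-free RPMI-1640; lower chamber held RPMI-1640 with 10% FBS. After 48 h at 37°C, 5% CO2, cells were fixed and haematoxylin-stained, and migrated cells were counted.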
# NCI-H460 xenograft = NCI-H460 xenograft study; format: in vivo, BALB/c nude mice
# In short: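 BALB/c nude mice (4 weeks, 18–21 g) carried NCI-H460 xenografts and were housed at 26–28°C on a 13 h/11 h light cycle. At tumour volume 100 mm3, mice were randomised, 5 per group, to water vehicle or 50 mg/kg test compound intragastrically every 3 days for 16 days. Tumours were then excised and weighed; heart, liver, spleen, lung and kidney taken for H&E.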
# c-Met kinase = c-Met kinase (Homo sapiens, UniProt P08581); experiment: ELISA kinase assay, c-Met; format: biochemical
# FGFR1 = FGFR1 (Homo sapiens, UniProt P11362); experiment: ELISA kinase assay, FGFR1; format: biochemical
# Chain of FGFR1 (P11362 22-822): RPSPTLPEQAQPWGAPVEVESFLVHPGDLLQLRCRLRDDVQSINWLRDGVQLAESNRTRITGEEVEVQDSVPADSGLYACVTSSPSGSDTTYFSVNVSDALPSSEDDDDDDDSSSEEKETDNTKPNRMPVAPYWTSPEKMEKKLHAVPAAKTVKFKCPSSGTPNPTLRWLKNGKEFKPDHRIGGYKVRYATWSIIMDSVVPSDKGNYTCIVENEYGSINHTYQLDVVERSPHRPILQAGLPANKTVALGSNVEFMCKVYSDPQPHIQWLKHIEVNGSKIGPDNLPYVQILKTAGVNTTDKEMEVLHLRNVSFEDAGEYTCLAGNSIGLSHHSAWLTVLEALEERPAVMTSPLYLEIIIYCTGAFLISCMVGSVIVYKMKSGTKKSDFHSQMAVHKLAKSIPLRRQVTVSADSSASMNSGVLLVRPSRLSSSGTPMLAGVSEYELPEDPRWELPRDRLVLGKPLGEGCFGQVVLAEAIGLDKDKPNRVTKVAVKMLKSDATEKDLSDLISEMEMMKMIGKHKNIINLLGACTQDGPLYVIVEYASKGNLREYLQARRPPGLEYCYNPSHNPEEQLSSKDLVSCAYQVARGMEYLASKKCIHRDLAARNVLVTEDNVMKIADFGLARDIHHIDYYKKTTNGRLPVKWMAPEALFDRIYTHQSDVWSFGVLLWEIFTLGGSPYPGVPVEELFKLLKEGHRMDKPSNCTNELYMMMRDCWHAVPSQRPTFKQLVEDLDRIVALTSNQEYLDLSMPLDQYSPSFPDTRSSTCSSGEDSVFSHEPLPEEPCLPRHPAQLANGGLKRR
# In short: as §1
# N-cadherin = experiment: Western blotting, N-cadherin level; format: cell-based; conditions: NCI-H460 cells, 48 h, Western blot
# In short: as §2
# [2] = test system: TE-11, SK-BR-3, HO-8910, QGY-7701, SHG-44, HCC-44, COLO-320, SH-SY5Y and SW579 cells; experiment: MTT cell viability, panel of nine cancer cell lines; format: cell-based; conditions: 48 h
# TRKA = TRKA (Homo sapiens, UniProt P04629); experiment: ELISA kinase assay, TRKA; format: biochemical
# Chain of TRKA (P04629 33-796): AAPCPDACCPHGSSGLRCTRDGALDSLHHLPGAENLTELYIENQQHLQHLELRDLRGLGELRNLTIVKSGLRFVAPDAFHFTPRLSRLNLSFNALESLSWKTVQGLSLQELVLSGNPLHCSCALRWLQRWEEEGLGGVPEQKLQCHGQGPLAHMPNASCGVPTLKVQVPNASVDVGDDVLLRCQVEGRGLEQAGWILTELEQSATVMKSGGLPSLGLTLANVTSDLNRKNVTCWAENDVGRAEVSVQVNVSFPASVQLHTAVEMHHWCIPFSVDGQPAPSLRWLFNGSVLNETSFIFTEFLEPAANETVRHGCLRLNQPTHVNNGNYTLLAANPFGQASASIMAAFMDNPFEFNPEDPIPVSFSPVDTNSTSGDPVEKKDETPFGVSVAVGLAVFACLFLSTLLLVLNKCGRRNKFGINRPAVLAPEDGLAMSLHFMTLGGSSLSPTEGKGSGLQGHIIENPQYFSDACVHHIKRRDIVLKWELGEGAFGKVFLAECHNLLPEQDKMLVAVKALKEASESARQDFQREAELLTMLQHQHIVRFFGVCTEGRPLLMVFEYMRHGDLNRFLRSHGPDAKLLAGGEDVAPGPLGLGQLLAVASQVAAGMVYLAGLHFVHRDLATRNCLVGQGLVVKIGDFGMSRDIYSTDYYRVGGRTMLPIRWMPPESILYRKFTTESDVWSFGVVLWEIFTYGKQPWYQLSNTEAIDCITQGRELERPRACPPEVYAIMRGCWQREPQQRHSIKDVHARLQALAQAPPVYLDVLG
# In short: as §1
# NCI-H460 cells [3] = experiment: Wound healing assay; format: cell-based; conditions: 75 nM, 150 nM and 300 nM, 48 h
# NCI-H460 cells [4] = experiment: MTT cell viability assay, NCI-H460; format: cell-based; conditions: Homo sapiens, NCI-H460, read-out: IC50 against NCI-H460 cells
# In short: as §3
# ALK = ALK (Homo sapiens, UniProt Q9UM73); experiment: ELISA kinase assay, ALK; format: biochemical
# In short: as §1
# NCI-H3122 cells = experiment: MTT cell viability assay, NCI-H3122; format: cell-based; conditions: Homo sapiens, NCI-H3122, read-out: IC50 against NCI-H3122 cells
# In short: as §3
# [5] = MTT cytotoxicity against normal cells BEAS2B; format: cell-based; conditions: human, BEAS2B cells (normal human epithelium cells)
# In short: as §3
# Chain of PDGFRα (P16234 24-1089): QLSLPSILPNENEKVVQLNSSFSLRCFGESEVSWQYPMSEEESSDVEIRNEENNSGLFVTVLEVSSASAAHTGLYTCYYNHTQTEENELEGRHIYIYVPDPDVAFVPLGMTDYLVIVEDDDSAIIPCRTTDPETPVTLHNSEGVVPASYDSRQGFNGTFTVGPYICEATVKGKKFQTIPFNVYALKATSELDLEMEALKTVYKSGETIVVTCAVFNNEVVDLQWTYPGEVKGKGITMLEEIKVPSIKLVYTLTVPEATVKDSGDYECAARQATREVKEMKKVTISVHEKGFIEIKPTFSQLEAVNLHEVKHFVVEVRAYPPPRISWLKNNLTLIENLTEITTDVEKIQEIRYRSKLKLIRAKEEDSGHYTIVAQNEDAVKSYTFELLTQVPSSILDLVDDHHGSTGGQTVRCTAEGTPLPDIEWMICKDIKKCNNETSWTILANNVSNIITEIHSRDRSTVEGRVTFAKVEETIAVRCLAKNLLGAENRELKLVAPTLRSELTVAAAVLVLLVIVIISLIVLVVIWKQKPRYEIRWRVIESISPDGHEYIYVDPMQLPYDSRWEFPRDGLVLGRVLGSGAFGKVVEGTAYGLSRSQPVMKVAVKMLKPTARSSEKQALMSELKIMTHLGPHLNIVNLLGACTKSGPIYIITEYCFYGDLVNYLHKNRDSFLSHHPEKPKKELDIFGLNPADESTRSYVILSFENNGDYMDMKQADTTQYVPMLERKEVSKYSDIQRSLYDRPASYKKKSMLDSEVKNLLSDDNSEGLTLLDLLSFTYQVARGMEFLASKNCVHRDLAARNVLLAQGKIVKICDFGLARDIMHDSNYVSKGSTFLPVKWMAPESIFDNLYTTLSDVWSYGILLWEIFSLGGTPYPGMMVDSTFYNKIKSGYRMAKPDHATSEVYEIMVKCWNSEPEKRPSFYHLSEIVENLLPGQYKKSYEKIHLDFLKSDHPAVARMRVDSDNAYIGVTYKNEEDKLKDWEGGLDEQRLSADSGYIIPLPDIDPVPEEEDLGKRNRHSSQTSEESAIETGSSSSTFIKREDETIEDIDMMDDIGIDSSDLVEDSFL
compound,measurement,setting,value
"O=C(/C=C/c1ccc(Br)cc1)c1ccc(OCCCSc2nncs2)cc1 [ZW97, (E)-1-(4-(3-((1,3,4-thiadiazol-2-yl)thio)propoxy)phenyl)-3-(4-bromophenyl)prop-2-en-1-one]",IC50,PDGFRα,> 1500 nM
same,level of E-cadherin,E-cadherin,upregulated
same,IC50,EGFR,> 1500 nM
same,antiproliferative efficacy against HCC-44 cells,HCC-44 cells; 4 μM,approximately 65.7%
same,antiproliferative efficacy against HCC-44 cells,HCC-44 cells; 8 μM,~88.3%
same,IC50,"HCC-44 cells; Homo sapiens, HCC44, read-out: IC50 against HCC-44 cells",2060 nM
same,cell migration (transwell),NCI-H460 cells [1],hindered NCI-H460 cell migration
same,subcutaneous tumour growth,NCI-H460 xenograft; 50 mg/kg intragastric for 16 days,suppressed NCI-H460 subcutaneous tumour growth
same,mouse body weight,"NCI-H460 xenograft; 50 mg/kg intragastric for 16 days, compared with control",did not significantly decrease the mouse body weight
same,inhibitory rate (tumour weight),"NCI-H460 xenograft; day 16, 50 mg/kg intragastric once every 3 days, versus vehicle group",61.58%
same,IC50,c-Met kinase,27.96 ± 0.14 nM
same,IC50,FGFR1,> 1500 nM
same,level of N-cadherin,N-cadherin,downregulated
same,antiproliferative activity in nine cancer cell lines,[2],antiproliferative activity against all nine cancer cell lines
same,IC50,TRKA,> 1500 nM
same,wound healing,NCI-H460 cells [3],inhibited the wound healing in a concentration dependent manner
same,IC50,NCI-H460 cells [4],150 nM
same,IC50,ALK,> 1500 nM
same,IC50,NCI-H3122 cells,1170 nM
same,IC50,[5],> 64000 nM
